# Assay outcomes from PubChem.
# LANA-H2B inh = blocks KSHV LANA binding to histone H2A/H2B; actives 0.6% (n = 320,000); inhibition, % (test concentration not listed); cell-free LANA-H2A/H2B peptide, fluorescence polarization; Q9QR71; AID 2629; in the data active = inhibition mostly above about 10%, no sharp cut-off; inactive = mostly below about 6.7%
# EBNA-1 inhibitor = blocks EBNA-1 binding to DNA; EBNA-1 DNA binding, fluorescence polarization; inhibition, % at 14.8 µM; actives 0.34% (n = 300,000); AID 1950; in the data active = inhibition above about 28%
# Bfl-1 A1 inh = inhibitors of the anti-apoptotic protein A1, read as caspase activation | MEF A1-2A-BIM cells, Caspase-Glo 3/7 luminescence, 3 h; percent of clofoctol response, vehicle zero | caspase activation, % (concentration not given with the values) | actives 0.066% (n = 330,000);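 active = over half of replicate activation scores above 10%, or exactly half above 10 with the replicate mean above 10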
# HNF4A DNA FP = change in binding of human HNF4 alpha to DNA. P41235. HNF4a-FITC DNA binding, fluorescence polarization, 1 h. activity change, % at 10 µM. actives 0.3% (n = 360,000). AID 1224865; in the data active = activity change above about 30%, passing the limit was not always enough
# Target sequence (P41235 whole entry, looked up): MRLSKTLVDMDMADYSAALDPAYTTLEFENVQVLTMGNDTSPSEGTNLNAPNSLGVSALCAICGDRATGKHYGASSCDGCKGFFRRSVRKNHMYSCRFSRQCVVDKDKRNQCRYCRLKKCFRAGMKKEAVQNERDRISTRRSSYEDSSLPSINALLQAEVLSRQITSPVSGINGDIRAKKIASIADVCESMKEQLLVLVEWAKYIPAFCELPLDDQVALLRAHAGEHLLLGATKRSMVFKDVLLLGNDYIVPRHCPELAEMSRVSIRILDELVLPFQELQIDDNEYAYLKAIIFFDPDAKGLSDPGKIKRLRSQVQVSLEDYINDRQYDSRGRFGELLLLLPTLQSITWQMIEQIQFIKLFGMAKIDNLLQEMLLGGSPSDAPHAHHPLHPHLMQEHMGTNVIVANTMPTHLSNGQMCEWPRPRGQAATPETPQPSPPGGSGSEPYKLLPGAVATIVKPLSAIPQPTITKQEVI
# CSN inh = inhibitors of human CSN-mediated cullin deneddylation | Q92905 | Purified CSN, SCF-Nedd8-OG deneddylation, fluorescence polarization | inhibition, % at 12.5 µM | actives 0.38% (n = 360,000) | AID 651999;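 active = pattern-corrected inhibition above about 35%, with an unprinted fluorescence ratio check between 0.5 and 1.5, limit read from the data, passing the limit was not always enough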;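 note: 0% = enzyme with substrate and 100% = substrate without enzyme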
#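 Assay system: HEK293T-derived human Csn5 enzyme; quantity: 0.24 nM enzyme; medium: Tris/NaCl/DTT buffer, pH 7.5; also added: substrate SCFSkp2-Nedd8OG, 10 nM; doses: 12.5 µM compound; schedule: 90 min reaction at room temperature; signal: FP; read-out: % inhibition of substrate cleavage by Csn5; benchmarks: substrate-only high control, full reaction low control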
# ZTA DNA inh = ZTA (EBV) inhibition in EBNA-1 counter-screen. actives 0.15% (n = 320,000). AID 2234. ZTA-DNA binding, fluorescence polarization. P03206. inhibition, % at 11 µM; in the data active = inhibition above about 33%
# The depositor's hits bear a star; i = inactive; . = no result shown; + = active, no number. Compounds with a hit are over-represented: about 1.5% of the library has one in this group of screens.
SMILES,LANA-H2B inh,EBNA-1 inhibitor,Bfl-1 A1 inh,HNF4A DNA FP,CSN inh,ZTA DNA inh
Nc1ccc(Oc2c(Cl)cccc2Cl)nc1,-1,-9,0,4,37*,0
COc1ccc(C=C(C#N)C(=O)c2ccccc2)cc1,.,.,.,3,2,.
CCOC(=O)c1ccc(OCC2NCCc3cc(OC)c(OC)cc32)cc1 (stereo not drawn),-1,-4,1,1,8,1
CN1CCN(C(=O)C2CCN(c3ncc(C(F)(F)F)cc3Cl)CC2)CC1,-6,2,1,3,-11,-8
COc1cccc(N/C=C/C(=O)c2ccc(Cl)cc2)c1,i,1,-7,2,3,-11
Cc1n[nH]c(=S)n1/N=C/c1ccccc1OCc1ccc(Cl)cc1,-4,16,1,51*,4,10
O=C(O)CSc1nc2ccc(Cl)cc2[nH]1,5,0,0,-1,-2,-2
CCC(C)(C)NC(=O)c1ccc2c(c1)N(CC(=O)OC)C(=O)C(C)(C)O2,18*,4,0,0,1,-7
C/C(=N\NC(=O)c1cc(-c2cccc([N+](=O)[O-])c2)n[nH]1)c1ccc(F)cc1,1,15,0,1,0,20
N#C/C(=C\c1cn(CCOc2ccccc2)c2ccccc12)C(=O)NCc1cccs1,6,37*,0,-2,-8,-5
S=C1Cc2ccccc2N1,.,.,.,1,39*,.
COc1ccc(OC)c(S(=O)(=O)NC(C)c2ccc(-n3ccnc3)cc2)c1 (stereo not drawn),-1,.,13*,4,3,3
COc1cc(/C=C/C(=O)OC(C)C(=O)Nc2c(C)n(C)n(-c3ccccc3)c2=O)ccc1O (stereo not drawn),119*,-3,0,-2,2,3
CCCNC(=O)C1(C)CCCN(Cc2c3ccccc3nn2C)C1 (stereo not drawn),.,.,.,-2,-2,.
CC(C)CC(CO)N1CCN(C(=O)c2ccc(Cl)cc2)CCC1=O (stereo not drawn),-3,10,-1,-2,1,-4
COC(=O)CC#N,+,.,0,5,-2,2
O=C(COc1ccc2c(-c3ccccc3)cc(=O)oc2c1)Nc1ccc(CCO)cc1,-2,20,0,16,66*,16
CCCC(C(=O)NC1CCCC1)N(C(=O)c1snc(C(N)=O)c1N)c1ccc(F)cc1 (stereo not drawn),.,.,.,0,3,.
CN(C)CCCNc1ncnc2c1cnn2-c1ccccc1,14*,-5,-1,2,-1,1
Cc1ccc(CN2CCN(CCCn3cccn3)CC2CCO)cc1 (stereo not drawn),3,0,1,2,-2,-6
CN(Cc1ccccc1)C(=S)NC(=O)c1ccccc1,-4,-20,0,0,3,3
CCCCCN(C(=O)CN1CCC(Cc2ccccc2)CC1)c1c(N)n(CCCC)c(=O)[nH]c1=O,-6,0,-1,37*,11,1
CC(=O)c1ccc(N2CCN(C(=O)c3cccs3)C(C)C2)c(F)c1 (stereo not drawn),6,-2,0,3,-1,-5
O=[N+]([O-])c1ccccc1S(=O)(=O)N1CCN(S(=O)(=O)c2ccc3c(c2)OCCO3)CC1,2,.,3,1,0,.
CCN1/C(=C/C=C/c2sc3ccccc3[n+]2CC)Sc2ccccc21,-40,15,-1,94,105,0
SMILES,LANA-H2B inh,EBNA-1 inhibitor,Bfl-1 A1 inh,HNF4A DNA FP,CSN inh,ZTA DNA inh
Cc1ccc(S(=O)(=O)N2CCCCC2)cc1NCC(=O)Nc1ccc(Br)cc1F,.,.,.,2,4,.
C[C@H]1CN([C@@H](C)CO)C(=O)c2cccc(NC(=O)Nc3ccc(C(F)(F)F)cc3)c2O[C@@H]1CN(C)S(=O)(=O)c1ccc(Cl)cc1,15*,.,0,4,-2,.
Cc1c(NC(=O)C(C)N(c2ccccc2)S(C)(=O)=O)c(=O)n(-c2ccccc2)n1C (stereo not drawn),40*,-10,0,1,0,-10
O=C(CN1CCN(c2ccccc2F)CC1)NCc1ccccc1,33*,-9,-1,2,5,-22
COC(=O)C(C(C)C)N1CCc2c(C)nc3c(C#N)cnn3c21 (stereo not drawn),60*,0,0,3,0,14
CCCCn1c(N)c(N(CCC(C)C)C(=O)CCCc2nc3ccccc3s2)c(=O)[nH]c1=O,4,0,0,4,1,6
COCCNC(=O)c1ccccc1NC(=O)CSc1ccc(C)cc1,4,-18,1,-3,-6,-4
Cc1nnc(-c2cccc(Br)c2)c2cn(-c3ccccc3)nc12,3,6,-1,144,-76,-16
CN(C(=O)c1ccc(NC(=O)Cc2cccc(NC(=O)C3CCN(C(=O)C4CCCC4)CC3)c2)cc1)C1CC1,.,.,.,1,4,.
CCC(/C=C1\Sc2ccc(OC)cc2N1CCO)=C\c1sc2ccc(OC)cc2[n+]1CCO,-1,45*,-2,8,-2,84*
O=C(NC1CCOc2ccccc21)c1ccc(Cl)nc1 (stereo not drawn),-7,-3,0,-1,6,2
Cc1cc(-c2csc(NC(=O)c3ccc(C#N)cc3)n2)c(C)n1Cc1ccco1,3,-4,0,6,41*,-9
Cc1ccnc(NC(=O)c2ccc(OCc3c(C)noc3C)cc2)c1,.,.,.,-2,-6,.
CCN1C/C(=C/c2cccs2)c2nc3ccccc3c(C(=O)O)c2C1,11*,0,0,-21,2,-16
O=C(NN=C1CCCCCCCCCCC1)c1cccc(S(=O)(=O)N2CCOCC2)c1,-1,5,-1,3,7,-13
Cc1ccc(S(=O)(=O)N2CC3=C(C2)C2CC2(C)C3)cc1 (stereo not drawn),.,.,.,4,-2,.
CCC1(CC)NC(=O)N(CC(=O)Nc2sc3c(c2C(N)=O)CCC3)C1=O,2,0,1,3,41*,-7
CS(=O)(=O)N1CCN(c2ccc([N+](=O)[O-])c(NCc3ccc(Cl)cc3)c2)CC1,1,7,1,33,76*,-15
CC(C)NC(=S)N/N=C/c1sc(N2CCCCC2)nc1-c1cccs1,-4,-1,-1,41*,1,-13
COc1ccc(-c2c(-c3ccsc3)oc3c2C(O)CCC3)cn1 (stereo not drawn),.,.,.,5,-4,.
COCCNC(=O)/C(C#N)=c1\s/c(=C\c2ccccc2OC(F)F)c(=O)n1Cc1ccccc1,-3,-14,-1,.,.,0
CC1=C(C(=O)N(C)C)CC(CC(=O)NCCc2ccccn2)C(=O)N1Cc1ccc(C(C)(C)C)cc1 (stereo not drawn),.,.,.,-1,3,.
